Reference: ChEMBL document CHEMBL1649552 (2009)
≈ marks a conversion by molar mass, not a printed value.

Columns and labels:
Assay type in all cases: functional
Staphylococcus aureus [1] = experiment: Antibacterial activity against Staphylococcus aureus ATCC 29213 by CLSI M100-S17 method; settings: ATCC29213
Procedure, shortened: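 Reference strain S. aureus ATCC 29213 was tested by CLSI broth microdilution in frozen in-house panels. Compound was dissolved and diluted in DMSO over doubling dilutions of 0.008 to 4 μg/ml.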

Staphylococcus aureus [2] = experiment: Antibacterial activity against methicillin-susceptible Staphylococcus aureus by CLSI M100-S17 method
Staphylococcus aureus [3] = experiment: Antibacterial activity against methicillin-resistant Staphylococcus aureus by CLSI M100-S17 method
[4] = test system: Staphylococcus epidermidis; experiment: Antibacterial activity against methicillin-susceptible Staphylococcus epidermidis by CLSI M100-S17 method
[5] = test system: Staphylococcus epidermidis; experiment: Antibacterial activity against methicillin-resistant Staphylococcus epidermidis by CLSI M100-S17 method
Streptococcus pneumoniae = experiment: Antibacterial activity against Streptococcus pneumoniae by CLSI M100-S17 method
Streptococcus pyogenes = experiment: Antibacterial activity against Streptococcus pyogenes by CLSI M100-S17 method
Streptococcus agalactiae = experiment: Antibacterial activity against Streptococcus agalactiae by CLSI M100-S17 method
Enterococcus faecalis = experiment: Antibacterial activity against Enterococcus faecalis by CLSI M100-S17 method
Enterococcus faecium = experiment: Antibacterial activity against Enterococcus faecium by CLSI M100-S17 method
Escherichia coli [6] = experiment: Antibacterial activity against Escherichia coli by CLSI M100-S17 method
Klebsiella pneumoniae = experiment: Antibacterial activity against Klebsiella pneumoniae by CLSI M100-S17 method
Klebsiella oxytoca = experiment: Antibacterial activity against Klebsiella oxytoca by CLSI M100-S17 method
Enterobacter cloacae = experiment: Antibacterial activity against Enterobacter cloacae by CLSI M100-S17 method
Proteus mirabilis = experiment: Antibacterial activity against Proteus mirabilis by CLSI M100-S17 method
Serratia marcescens = experiment: Antibacterial activity against Serratia marcescens by CLSI M100-S17 method
Pseudomonas aeruginosa = experiment: Antibacterial activity against Pseudomonas aeruginosa by CLSI M100-S17 method
[7] = test system: Stenotrophomonas maltophilia; experiment: Antibacterial activity against Stenotrophomonas maltophilia by CLSI M100-S17 method
Acinetobacter baumannii = experiment: Antibacterial activity against Acinetobacter baumannii by CLSI M100-S17 method
Moraxella catarrhalis = experiment: Antibacterial activity against Moraxella catarrhalis by CLSI M100-S17 method
Escherichia coli [8] = experiment: Antibacterial activity against acrAB-deficient Escherichia coli AG100a
Escherichia coli [9] = experiment: Antibacterial activity against Escherichia coli AG100

SMILES: Cc1c(CN(C)C(=O)/C=C/c2cnc3c(c2)CCC(=O)N3)oc2ccccc12 [AFN-1252]
- MIC (Staphylococcus aureus [1]): 0.015 µg/mL (≈ 0.04 µM)
- MIC50 (Staphylococcus aureus [2]): ≤ 8 ng/mL
- MIC90 (Staphylococcus aureus [2]): ≤ 8 ng/mL
- MIC (Staphylococcus aureus [3]): 8 ng/mL (≈ 0.0213 µM)
- MIC50 [4]: ≤ 8 ng/mL
- MIC90 [4]: 0.03 µg/mL (≈ 0.0799 µM)
- MIC [5]: 8 ng/mL (≈ 0.0213 µM)
- MIC90 [5]: ≤ 8 ng/mL
- MIC50 (Streptococcus pneumoniae): > 4 µg/mL
- MIC90 (Streptococcus pneumoniae): > 4 µg/mL
- MIC50 (Streptococcus pyogenes): > 4 µg/mL
- MIC90 (Streptococcus pyogenes): > 4 µg/mL
- MIC (Streptococcus pyogenes; read-out: MIC): > 4 µg/mL
- MIC (Streptococcus agalactiae): > 4 µg/mL
- MIC50 (Streptococcus agalactiae): > 4 µg/mL
- MIC90 (Streptococcus agalactiae): > 4 µg/mL
- MIC (Enterococcus faecalis): > 4 µg/mL
- MIC50 (Enterococcus faecalis): > 4 µg/mL
- MIC90 (Enterococcus faecalis): > 4 µg/mL
- MIC50 (Enterococcus faecium): > 4 µg/mL
- MIC90 (Enterococcus faecium): > 4 µg/mL
- MIC50 (Escherichia coli [6]): 4 µg/mL (≈ 10.7 µM)
- MIC90 (Escherichia coli [6]): > 4 µg/mL
- MIC50 (Klebsiella pneumoniae): > 4 µg/mL
- MIC90 (Klebsiella pneumoniae): > 4 µg/mL
- MIC50 (Klebsiella oxytoca): > 4 µg/mL
- MIC90 (Klebsiella oxytoca): > 4 µg/mL
- MIC50 (Enterobacter cloacae): > 4 µg/mL
- MIC90 (Enterobacter cloacae): > 4 µg/mL
- MIC50 (Proteus mirabilis): 4 µg/mL (≈ 10.7 µM)
- MIC90 (Proteus mirabilis): > 4 µg/mL
- MIC50 (Serratia marcescens): 4 µg/mL (≈ 10.7 µM)
- MIC90 (Serratia marcescens): > 4 µg/mL
- MIC (Pseudomonas aeruginosa): > 4 µg/mL
- MIC50 (Pseudomonas aeruginosa): > 4 µg/mL
- MIC90 (Pseudomonas aeruginosa): > 4 µg/mL
- MIC [7]: > 4 µg/mL
- MIC50 [7]: > 4 µg/mL
- MIC90 [7]: > 4 µg/mL
- MIC (Acinetobacter baumannii): > 4 µg/mL
- MIC50 (Acinetobacter baumannii): > 4 µg/mL
- MIC90 (Acinetobacter baumannii): > 4 µg/mL
- MIC50 (Moraxella catarrhalis): > 4 µg/mL
- MIC90 (Moraxella catarrhalis): > 4 µg/mL
- MIC (Escherichia coli [8]): 0.016 µg/mL (≈ 0.0426 µM)
- MIC (Escherichia coli [9]): > 32 µg/mL
